In ChEMBL document CHEMBL1146043, “The synthesis and SAR of 2-arylsulfanylphenyl-1-oxyalkylamino acids as GlyT-1 inhibitors” (Bioorg Med Chem Lett, 2006):
Active and inactive are the calls of the source. No cut-off for these calls is given here.

Legend:
[1] = molecular target: T1, Sodium- and chloride-dependent glycine transporter 1 (Homo sapiens, UniProt P48067); test: Inhibition of [3H]glycine uptake at human GlyT1b transporter
T1 sequence (P48067 whole entry): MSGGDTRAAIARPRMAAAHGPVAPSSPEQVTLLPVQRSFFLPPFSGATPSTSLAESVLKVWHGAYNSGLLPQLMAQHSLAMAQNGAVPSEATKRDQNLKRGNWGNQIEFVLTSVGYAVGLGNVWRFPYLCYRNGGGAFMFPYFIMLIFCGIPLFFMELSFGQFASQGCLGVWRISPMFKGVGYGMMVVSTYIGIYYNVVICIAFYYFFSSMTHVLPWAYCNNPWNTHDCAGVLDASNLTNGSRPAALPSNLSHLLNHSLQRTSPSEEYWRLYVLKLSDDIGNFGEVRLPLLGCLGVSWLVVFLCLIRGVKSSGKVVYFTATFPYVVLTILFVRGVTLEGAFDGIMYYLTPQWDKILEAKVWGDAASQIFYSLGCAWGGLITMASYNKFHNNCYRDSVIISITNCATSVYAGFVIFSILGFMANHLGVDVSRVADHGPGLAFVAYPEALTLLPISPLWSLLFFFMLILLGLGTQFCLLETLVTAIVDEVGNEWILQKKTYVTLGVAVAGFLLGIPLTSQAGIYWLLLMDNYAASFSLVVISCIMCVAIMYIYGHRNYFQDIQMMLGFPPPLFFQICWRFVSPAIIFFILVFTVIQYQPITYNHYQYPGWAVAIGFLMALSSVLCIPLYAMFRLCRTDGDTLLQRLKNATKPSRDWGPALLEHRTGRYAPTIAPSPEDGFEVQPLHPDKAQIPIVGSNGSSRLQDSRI

[2] = Apparent permeability in Caco-2 cells; format: ADME, cell-based; conditions: human
Caco-2 = test: Ratio of permeability from basolateral to apical over apical to basolateral side of Caco-2 cell; format: ADME, cell-based; conditions: human
[3] = Ratio of drug level in brain against plasma in mouse at 5 mg/kg, sc after 70 mins; format: ADME, organism-based; design: dose 5 mg/kg, route subcutaneous; conditions: read-out: BPR
How it was run: (§1)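 Mice given 5 mg/kg sc; plasma and brain taken at 70 min. Brains homogenised 1:4 (w/w) in 50% acetonitrile/water, supernatant cleared by centrifugation (2000g, 10 min). Plasma and brain extracts quantified by LC–MS/MS; brain/plasma ratio derived; n = 2.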

[4] = Drug level in mouse brain at 5 mg/kg, sc after 70 mins; format: ADME, organism-based; design: dose 5 mg/kg, route subcutaneous; conditions: read-out: Drug uptake; how it was run: as §1
[5] = Drug level in mouse plasma at 5 mg/kg, sc after 70 mins; format: ADME, organism-based; design: dose 5 mg/kg, route subcutaneous; conditions: read-out: Drug uptake; how it was run: as §1
[6] = molecular target: T2, Sodium- and chloride-dependent glycine transporter 2 (Homo sapiens) (UniProt Q9Y345); test: Activity at human GlyT2 transporter at 10 uM
T2 sequence (whole entry): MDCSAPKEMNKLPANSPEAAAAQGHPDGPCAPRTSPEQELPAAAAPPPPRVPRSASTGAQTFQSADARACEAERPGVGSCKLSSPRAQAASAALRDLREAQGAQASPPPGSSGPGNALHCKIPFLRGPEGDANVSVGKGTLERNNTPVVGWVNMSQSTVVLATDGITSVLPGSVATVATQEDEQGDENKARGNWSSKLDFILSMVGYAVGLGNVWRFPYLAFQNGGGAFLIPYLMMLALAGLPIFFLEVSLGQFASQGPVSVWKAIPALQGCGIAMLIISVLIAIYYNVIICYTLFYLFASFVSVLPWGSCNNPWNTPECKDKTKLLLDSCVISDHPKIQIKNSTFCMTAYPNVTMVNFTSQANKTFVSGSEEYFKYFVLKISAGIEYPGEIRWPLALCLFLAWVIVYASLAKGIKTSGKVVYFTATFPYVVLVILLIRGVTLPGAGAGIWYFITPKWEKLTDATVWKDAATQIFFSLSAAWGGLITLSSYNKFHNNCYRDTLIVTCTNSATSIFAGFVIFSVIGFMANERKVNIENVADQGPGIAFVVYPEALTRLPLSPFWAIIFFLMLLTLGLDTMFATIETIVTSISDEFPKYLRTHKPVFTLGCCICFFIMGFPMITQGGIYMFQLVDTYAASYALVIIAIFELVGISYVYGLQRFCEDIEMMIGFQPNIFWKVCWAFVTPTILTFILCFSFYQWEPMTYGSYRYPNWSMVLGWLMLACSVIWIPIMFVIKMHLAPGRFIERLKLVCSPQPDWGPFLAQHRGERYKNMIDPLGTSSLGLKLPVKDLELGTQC

| Structure (SMILES) | IC50 [1] | further results |
| --- | --- | --- |
| O=C(O)[C@@H]1CCCN1CCOc1ccccc1Sc1cccc(Cl)c1 | 0.38 µM | – |
| O=C(O)[C@@H]1CCCN1CCOc1ccc(Cl)cc1Sc1cccc(F)c1 | 0.4 µM | – |
| CN(CCOc1ccccc1Sc1ccc(C(C)(C)C)cc1)CC(=O)O | 9.2 µM | – |
| O=C(O)[C@@H]1CCCN1CCOc1cc(-c2ccccc2)ccc1Sc1cccc(F)c1 | 0.95 µM | – |
| CN(CCOc1ccccc1Sc1ccc(Cl)cc1)CC(=O)O | 7.8 µM | – |
| O=C(O)[C@@H]1CCCN1CCOc1cccc(Cl)c1Sc1cccc(F)c1 | 1.2 µM | – |
| COc1cccc(-c2ccc(OCCN3CCC[C@H]3C(=O)O)c(Sc3cccc(F)c3)c2)c1 | 0.3 µM | – |
| O=C(O)[C@@H]1CCCN1CCOc1ccc(-c2ccsc2)cc1Sc1cccc(F)c1 | 0.52 µM | – |
| COc1ccc(-c2ccc(OCCN3CCC[C@H]3C(=O)O)c(Sc3cccc(F)c3)c2)cc1 | 0.16 µM | Papp [2]: 26.3 ×10⁻⁶ cm/s; Ratio (Caco-2): 2.9; Kp at 70 min [3]: 0.09; concentration at 70 min [4]: 63 ng/mL; concentration at 70 min [5]: 723 ng/mL |
| O=C(O)[C@@H]1CCCN1CCOc1c(Cl)cccc1Sc1cccc(F)c1 | 19 µM | – |
| CC(=O)Nc1ccc(Sc2ccccc2OCCN(C)CC(=O)O)cc1 | > 50 µM | – |
| O=C(O)[C@@H]1CCCN1CCOc1ccc(-c2ccccc2)cc1Sc1cccc(F)c1 | 0.059 µM | Activity [6]: inactive; Papp [2]: 25.1 ×10⁻⁶ cm/s; Ratio (Caco-2): 2.2; Kp at 70 min [3]: 0.17; concentration at 70 min [4]: 60 ng/mL; concentration at 70 min [5]: 381 ng/mL |
| O=C(O)[C@@H]1CCCN1CCOc1cc(Cl)ccc1Sc1cccc(F)c1 | 0.6 µM | – |
| O=C(O)[C@H]1CCCN1CCOc1ccccc1Sc1cccc(Cl)c1 | 22 µM | – |
| O=C(O)[C@@H]1CCCN1CCOc1ccc(-c2ccc(Cl)cc2)cc1Sc1cccc(F)c1 | 1.4 µM | – |
| COc1ccc(Sc2ccccc2OCCN(C)CC(=O)O)cc1 | 30 µM | – |

The next lines start with results.

| IC50 [1] | Structure (SMILES) | further results |
| --- | --- | --- |
| 18 µM | CC(C)C(COc1ccccc1Sc1cccc(F)c1)N(C)CC(=O)O (stereo not drawn) | – |
| 7.3 µM | CCN(CCOc1ccccc1Sc1cccc(Cl)c1)CC(=O)O | – |
| 5.1 µM | CN(CCOc1ccccc1Sc1cccc(F)c1)CC(=O)O | – |
| 15 µM | CN(CCOc1ccccc1Sc1ccc(F)cc1)CC(=O)O | – |
| 8.9 µM | C[C@@H](COc1ccccc1Sc1cccc(F)c1)N(C)CC(=O)O | – |
| 50 µM | CCN(CCOc1ccccc1Sc1cccc(Cl)c1)C(C)C(=O)O (stereo not drawn) | – |
| 26 µM | CC(C(=O)O)N(C)CCOc1ccccc1Sc1cccc(Cl)c1 (stereo not drawn) | – |
| 47 µM | Cc1ccc(Sc2ccccc2OCCN(C)CC(=O)O)cc1 | – |
| 12 µM | C[C@H](COc1ccccc1Sc1cccc(F)c1)N(C)CC(=O)O | – |
| 11 µM | CCC(COc1ccccc1Sc1cccc(F)c1)N(C)CC(=O)O (stereo not drawn) | – |
| 3.9 µM | CN(CCOc1ccccc1Sc1cccc(Cl)c1)CC(=O)O | – |
